CaV13 FRET inh – Primary screen for inhibitors of IQ motif and Ca2+-dependent inactivation inhibitor domain binding in CACNA1D, Förster resonance energy transfer in living cells, …; 0.098% of 340,000 active; HEK cells, CFP/YFP FRET ICDI-IQ, plate reader, 10 min; percent FRET-ratio fall versus neutral wells; AID 743397; inhibition, % at 12.3 µM;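 active means mean replicate inhibition of at least 30% and at least 1% of replicates passing that level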;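 further: 0% = median of the neutral control wells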
T cell modulator – modulators of CD8 T cell-vesicle binding, primary screen, mouse 2C CD8+ T cells, flow cytometry | response (vesicle binding), % at 7 µM | 0.068% of 330,000 active | AID 2052, 2009 | 2C CD8+ T cell-vesicle binding; stronger effect = lower value;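 active means response, share of CD8 T cells binding vesicles, and their 90th percentile fluorescence all below set limits, cut at about 80% in these data, passing the limit was not always enough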;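 further: values below 100% mean blocked vesicle binding to the CD8+ T cells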
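material = purified 2C TCR transgenic mouse naive CD8+ T cells | controls = Unloaded micro-vesicles (low), QL9 vesicles with 0.7% DMSO (high) | detection = cytometric PE anti-B7-1 and Alexa647 anti-CD8 signals after 1% paraformaldehyde fixation | incubation = binding step 1.5 h, 37 °C, antibody labelling 20 min, ice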
procasp3 activ – activators of human procaspase-3 D3A mutant, primary screen, biochemical, absorbance, PC-3 D3A mutant, single concentration. Caspase-3 (Homo sapiens), P42574. recombinant procaspase-3 D3A, Ac-DEVD-pNA absorbance 405 nm. activation, % at 8.5 µM. 0.11% of 330,000 active. AID 463141, 2010;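 active means activation above the mean of all tested compounds plus 3 SD, cut at about 21% in these data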;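 further: 0% = DMSO alone and 100% = DMSO wells spiked with extra 5 µM PC-3 D3A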
Target sequence (P42574 whole entry D9A/D28A/D175A): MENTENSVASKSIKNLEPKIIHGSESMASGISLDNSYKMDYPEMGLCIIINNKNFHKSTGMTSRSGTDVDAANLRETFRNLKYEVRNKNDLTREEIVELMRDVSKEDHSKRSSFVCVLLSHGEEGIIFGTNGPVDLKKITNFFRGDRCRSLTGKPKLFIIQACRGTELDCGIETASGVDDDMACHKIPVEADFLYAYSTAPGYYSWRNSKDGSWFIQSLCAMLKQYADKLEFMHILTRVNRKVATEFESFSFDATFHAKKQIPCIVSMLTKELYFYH
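material = Procaspase-3 D3A mutant | probe or stimulus = Ac-DEVD-pNA | compound = single dose, 8.5 µM nominal compound, 0.8% DMSO | timing = 1 h preincubation, 2 h reaction | measured by = 405 nm absorbance of p-nitroaniline, reads at 0 and 120 min | benchmarks = DMSO-only low control, 5 µM PC-3 D3A high control | repeats = singlicate, each compound tested once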
aDG glyco up – activators of alpha-DG glycosylation, primary screen, uHTS, Pro5-aDG cells, AlphaScreen | 0.22% of 360,000 active | activation, % at 10 µM | alpha-DG glycosylation AlphaScreen (IIH6); 0% Pro5, 100% B10-LARGE cell signal | AID 624168, 2012;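 active means activation of at least 8% versus controls, or a plate z-score of at least 8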;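 further: Pro5 are CHO cells carrying HIG-tagged alpha-DG that lacks glycosylation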
GRK2 aptamer HTS – compounds blocking aptamer binding on GRK2 – biochemical, human GRK2, bead flow cytometry, HTS, primary screen. Beta-adrenergic receptor kinase 1 (Homo sapiens), P25098. inhibition of aptamer binding, % at 10 µM. FAM-aptamer displacement from GRK2. 0.59% of 330,000 active;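 active means inhibition of aptamer binding above 40%, roughly 3 SD of noise, on plates passing a quality check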;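 further: median bead fluorescence of bound FAM aptamer so fluorescent compounds give negative values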
proCasp7 act – procaspase-7 activators, primary screen, counter-screen for procaspase-3 activator project, biochemical, absorbance, HTS, human | Caspase-7 (Homo sapiens), P55210 | recombinant procaspase-7, Ac-DEVD-pNA absorbance 405 nm; D23A/D198A/D206A triple mutant, cannot self-cleave; scale: DMSO 0, 5 µM enzyme 100 | activation, % at 8.5 µM | 0.093% of 330,000 active | AID 463210, 2010;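 active means percent activation above the screen-wide mean plus 3 SD, cut at about 25% in these data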
Target sequence (P55210 whole entry D23A/D198A/D206A): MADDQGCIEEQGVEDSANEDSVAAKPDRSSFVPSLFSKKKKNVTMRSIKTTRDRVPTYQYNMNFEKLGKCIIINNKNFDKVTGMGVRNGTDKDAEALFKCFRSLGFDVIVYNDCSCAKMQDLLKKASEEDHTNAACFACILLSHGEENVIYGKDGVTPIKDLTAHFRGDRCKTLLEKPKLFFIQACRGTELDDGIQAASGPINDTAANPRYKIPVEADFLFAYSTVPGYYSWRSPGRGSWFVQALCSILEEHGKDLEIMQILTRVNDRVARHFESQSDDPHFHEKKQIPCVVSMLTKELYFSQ
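Assay system: Uncleavable procaspase-7 mutant enzyme | Input: 2 µM procaspase-7 mutant as dispensed | Timing: 1 h compound preincubation, 2 h substrate cleavage, 25 °C | Repeats: One well per compound | Control set: DMSO wells as 0%, DMSO with 5 µM added PC-7 as 100% | Technique: Epi-absorbance of released pNA at 405 nm, two timepoints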
aDG glyco conf – alpha-DG glycosylation enhancers, retest, confirmation, single concentration, Pro5-aDG cells; shares compounds with aDG glyco up; IIH6 AlphaLISA; scaled to LARGE-overexpressing B10 cells as 100%; activation, % at 10 µM (by protocol); 17% of 600 active;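 active means activation of at least 7% in one or more replicates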;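 further: cells exposed to compound for two days before detection; 0% = DMSO-treated Pro5 cells and 100% = DMSO-treated B10-LARGE cells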
An asterisk follows results filed as active. Sampled rows, rich in hits. Any-hit rate of the full collection: about 1.1%.

What do the screens show for `Cc1cc(C)cc(SCc2noc(C(=O)NCCN(C)C)c2C(=O)NCCN(C)C)c1`?
CaV13 FRET inh: -12.4; T cell modulator: 301.6; procasp3 activ: -6.4; aDG glyco up: 7.2*; GRK2 aptamer HTS: 0.0; proCasp7 act: -7.0; aDG glyco conf: 1.1

Results for O=C(CCCOc1ccccc1)N1CCN(C(=O)c2ccco2)CC1 ?
CaV13 FRET inh: -3.6; T cell modulator: 392.3; procasp3 activ: 3.2; aDG glyco up: 0.0; GRK2 aptamer HTS: 0.0; proCasp7 act: -2.4

What do the screens show for `COc1ccc(OC)c(C2C(C(=O)Nc3nc4ccccc4s3)=C(C)NC3=C2C(=O)CCC3)c1` (stereo not drawn)?
CaV13 FRET inh: -1.4; T cell modulator: 177.4; procasp3 activ: -2.6; aDG glyco up: 0.5; GRK2 aptamer HTS: 0.0; proCasp7 act: -4.3

Results for COc1ccc(-c2nnn(CC(=O)N(CC(=O)NC3CCCC3)c3ccccc3F)n2)cc1OC ?
CaV13 FRET inh: -1.9; T cell modulator: 257.1; procasp3 activ: 0.5; aDG glyco up: -0.1; GRK2 aptamer HTS: 0.0; proCasp7 act: 8.4

What do the screens show for `COc1ccc(S(=O)(=O)N(C(C)=O)c2ccc(OC(C)=O)c3ccccc23)cc1[N+](=O)[O-]`?
CaV13 FRET inh: -18.7; T cell modulator: 199.7; procasp3 activ: -25.3; aDG glyco up: 10.8*; GRK2 aptamer HTS: 2.0; proCasp7 act: -44.8; aDG glyco conf: 2.1

Results for CN(c1ccccc1)S(=O)(=O)c1ccc(C(=O)NCc2cccs2)cc1 ?
CaV13 FRET inh: -5.8; T cell modulator: 44.8; procasp3 activ: 1.2; aDG glyco up: 2.5*; GRK2 aptamer HTS: 4.0; proCasp7 act: 4.7; aDG glyco conf: -0.3

What do the screens show for `Cc1ccc(S(=O)(=O)Nc2nnc(CC(C)(C)C)s2)cc1`?
CaV13 FRET inh: -19.9; T cell modulator: 271.8; procasp3 activ: 2.1; aDG glyco up: -0.1; GRK2 aptamer HTS: 1.0; proCasp7 act: 15.5

How did Cc1cc2c(c(=O)o1)[C@@]1(C(=O)N(C)c3cc(Br)ccc31)C1=C(CCCC1=O)O2 do in these assays?
CaV13 FRET inh: -8.2

What do the screens show for `COc1ccc(-c2cc(CNS(=O)(=O)c3cc(OC)ccc3OC)on2)cc1`?
T cell modulator: 243.1; procasp3 activ: -3.2; aDG glyco up: 0.3; GRK2 aptamer HTS: 3.0; proCasp7 act: -3.0

What do the screens show for `O=C(CNC(=O)c1ccccc1)N/N=C/c1ccc([N+](=O)[O-])s1`?
CaV13 FRET inh: -3.9; T cell modulator: 195.5; procasp3 activ: -0.6; aDG glyco up: 11.6*; GRK2 aptamer HTS: 2.0; proCasp7 act: 1.9; aDG glyco conf: 5.5*

How did O=C(COC(=O)c1cccc(Br)c1)NCCNC(=O)COC(=O)c1cccc(Br)c1 do in these assays?
CaV13 FRET inh: -2.5; T cell modulator: 303.7; procasp3 activ: 3.4; aDG glyco up: 7.4*; GRK2 aptamer HTS: 0.0; proCasp7 act: 8.7; aDG glyco conf: -0.3

How did CCCCSc1nnc(CCCCCNC(=O)OC(C)(C)C)o1 do in these assays?
CaV13 FRET inh: -4.5; T cell modulator: 295.4; procasp3 activ: -2.1; aDG glyco up: 0.2; GRK2 aptamer HTS: 0.0; proCasp7 act: 5.4

Results for COC(=O)c1cc(=O)nc(NN=C(C)C)s1 ?
CaV13 FRET inh: -9.0

How did CCCCN(C=O)c1c(CC)nc2ccc(C(=O)NCCc3c[nH]c4ccccc34)cn12 do in these assays?
CaV13 FRET inh: -9.2; aDG glyco up: 0.1

Results for COc1ccc([N+](=O)[O-])cc1NC(=O)c1cccs1 ?
CaV13 FRET inh: -4.0; T cell modulator: 227.6; procasp3 activ: -2.4; aDG glyco up: -0.1; GRK2 aptamer HTS: 1.0; proCasp7 act: 11.3

What do the screens show for `COC(=O)c1cc(-c2ccc(Br)cc2)c2c(=O)n(C)c(=O)n(C)c2n1`?
CaV13 FRET inh: -5.1; T cell modulator: 370.0; procasp3 activ: 2.0; aDG glyco up: 0.0; GRK2 aptamer HTS: 0.0; proCasp7 act: -6.8

What do the screens show for `CN(C)S(=O)(=O)c1cccc(NC(=O)c2ccc(COc3ccccc3)cc2)c1`?
CaV13 FRET inh: -3.9; T cell modulator: 34.0; procasp3 activ: 4.3; aDG glyco up: 3.1*; GRK2 aptamer HTS: 0.0; proCasp7 act: 6.2; aDG glyco conf: 0.6

Results for Cc1ccc(S(=O)(=O)NCc2ccccn2)c(C)c1C ?
CaV13 FRET inh: -20.3; T cell modulator: 195.1; procasp3 activ: 1.2; aDG glyco up: 0.0; GRK2 aptamer HTS: 0.0; proCasp7 act: 8.6

How did CC1(C)OC(C)(C)C(=N/O)/C1=N\N do in these assays?
CaV13 FRET inh: -9.2

How did CC(=O)Oc1c(Cl)cc(N(C(C)=O)S(=O)(=O)c2ccccc2)c2ccccc12 do in these assays?
CaV13 FRET inh: -4.6; T cell modulator: 160.3; procasp3 activ: -2.6; aDG glyco up: 3.1*; GRK2 aptamer HTS: 0.0; proCasp7 act: 0.5; aDG glyco conf: 5.6*

What do the screens show for `COC(=O)N1C[C@H](OC(=S)Nc2ccc(OC)cc2OC)[C@H]2C[C@@H]1c1ccccc1O2`?
CaV13 FRET inh: -3.7

Results for Cn1c(SCC(=O)Nc2ccc(NC(=O)c3cccc(F)c3)cc2)nnc1-c1ccncc1 ?
CaV13 FRET inh: -2.6; T cell modulator: inactive; procasp3 activ: -5.1; aDG glyco up: 1.8*; GRK2 aptamer HTS: 0.0; proCasp7 act: 0.0; aDG glyco conf: -0.1
